Measurements: ChEMBL document CHEMBL3120057, “Bioactive limonoids from the leaves of Azaridachta indica (Neem)” (J Nat Prod, 2014)
pIC50, pKd: −log10 of the molar value. Calls of active or inactive are those of the source. No cut-off for these calls is given here.

Tests used:
PC-3 [1] = assay: Cytotoxicity against human PC3 cells after 48 hrs; assay type: functional, cell-based; details: PC-3, 48 h
Summary of the method: (§1)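 MTT viability. ATCC cells in DMEM with 10% FBS and penicillin/streptomycin at 37 °C under 5% CO2, plated at 1.2 × 10^5/mL the day before dosing. Exposed 48 h to 20−100 μM (DMSO stocks diluted in medium). Formazan dissolved in DMSO and read at 550 nm. Viability expressed as % of vehicle control, blank-subtracted. Checked by trypan blue count. PEITC as positive control. Mean ± SD, at least three experiments in duplicate.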

HeLa [2] = assay: Cytotoxicity against human HeLa cells assessed as growth inhibition at 100 uM after 48 hrs by trypan blue exclusion assay; assay type: functional, cell-based
Summary of the method: (§2)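 Cells cultured in DMEM with 10% FBS, streptomycin and penicillin at 37 °C under 5% CO2, and plated at 1.2 × 10^5/mL one day before treatment. Single 100 μM exposure for 48 h from DMSO stock diluted in medium. Viability read by MTT at 550 nm, blank-subtracted, as % of DMSO-vehicle control. Random checks by trypan blue exclusion count.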

PC-3 [3] = assay: Cytotoxicity against human PC3 cells assessed as growth inhibition at 100 uM after 48 hrs by trypan blue exclusion assay; assay type: functional, cell-based; summary of the method: as §2
HeLa [4] = assay: Cytotoxicity against human HeLa cells after 48 hrs; assay type: functional, cell-based; summary of the method: as §1
[5] = target: Heat shock protein HSP 90-alpha (Homo sapiens, UniProt P07900); assay: Binding affinity to recombinant HSP90-alpha (unknown origin) by surface plasmon resonance analysis

In the case of `CC(=O)O[C@@H]1[C@H](O)[C@H]2C(C)(C)C(=O)CC[C@]2(C)[C@H]2CC[C@]3(C)C(=CC[C@H]3c3ccoc3)[C@]12C`, the pIC50 (PC-3 [1]) was 4.05, the “growth inhibition (GI)” value (HeLa [2]) was “Active” and the “growth inhibition (GI)” value (PC-3 [3]) was “Active”. It also gave a pIC50 (HeLa [4]) of 4.13.

With `COC(=O)[C@H]1OC[C@]23[C@@H]1[C@](C)([C@]14O[C@@]1(C)[C@H]1C[C@@H]4O[C@@H]4OC=C[C@@]41O)[C@H](O)[C@@H]1OC[C@](C(=O)OC)([C@H](O)C[C@@H]2O)[C@H]13` the “growth inhibition (GI)” value (HeLa [2]) was “inactive” and the “growth inhibition (GI)” value (PC-3 [3]) was “inactive”.

`COC(=O)C[C@H]1[C@]2(C)C3=C(C)[C@H](C4=CC(=O)OC4O)C[C@@H]3O[C@@H]2[C@H](O)[C@@H]2[C@]1(C)C(=O)C=C[C@@]2(C)O` (stereo partly drawn) was tested, and the “growth inhibition (GI)” value (HeLa [2]) was “inactive”, the “growth inhibition (GI)” value (PC-3 [3]) was “inactive” and the Activity [5] was “inactive”.

In the case of `COC(=O)C[C@H]1[C@]2(C)C3=C(C)[C@H](C4=COC(=O)C4O)C[C@@H]3O[C@@H]2[C@H](O)[C@@H]2[C@]1(C)C(=O)C=C[C@@]2(C)O` (stereo partly drawn), the “growth inhibition (GI)” value (HeLa [2]) was “inactive”, the “growth inhibition (GI)” value (PC-3 [3]) was “inactive” and the Activity [5] was “inactive”.

`CC(=O)O[C@@H]1[C@H](O)[C@H]2C(C)(C)C(=O)C=C[C@]2(C)[C@H]2CC[C@]3(C)C(=CC[C@H]3c3ccoc3)[C@]12C` [NIMONOL] was tested, and the pIC50 (PC-3 [1]) was 4.02, the “growth inhibition (GI)” value (HeLa [2]) was “Active” and the “growth inhibition (GI)” value (PC-3 [3]) was “Active”. It also gave a pIC50 (HeLa [4]) of 4.11.

For `C/C=C(\C)C(=O)O[C@H]1C[C@@H](O)[C@@]2(C(=O)OC)CO[C@H]3[C@@H](O)[C@@](C)([C@]45O[C@@]4(C)[C@H]4C[C@@H]5O[C@@H]5OC=C[C@@]54O)[C@@H]4[C@@H](C(=O)OC)OC[C@@]14[C@@H]32`, the “growth inhibition (GI)” value (HeLa [2]) was “inactive” and the “growth inhibition (GI)” value (PC-3 [3]) was “inactive”.

In the case of `CC(=O)O[C@@H]1[C@H](O)[C@H]2C(C)(C)C(=O)CC[C@]2(C)[C@H]2CC[C@]3(C)C(=CC[C@H]3C3=COC(=O)C3O)[C@]12C` (stereo partly drawn), the “growth inhibition (GI)” value (HeLa [2]) was “inactive” and the “growth inhibition (GI)” value (PC-3 [3]) was “inactive”.

With `CC(=O)O[C@@H]1C[C@H](OC(=O)C=C(C)C)[C@@]2(C)[C@H]3[C@@H](OC[C@]13C)[C@@H](O)[C@@]1(C)C3=CC[C@@H]([C@@H]4COC(=O)C4)[C@]3(C)CC[C@@H]12` the “growth inhibition (GI)” value (HeLa [2]) was “inactive”, the “growth inhibition (GI)” value (PC-3 [3]) was “inactive” and the Activity [5] was “inactive”.

For `C/C=C(\C)C(=O)O[C@H]1C[C@@H](O)[C@@]2(C)CO[C@H]3[C@H]4O[C@@H]5C[C@@H](c6ccoc6)C(C)=C5[C@@]4(C)[C@H](CC(=O)OC)[C@]1(C)[C@@H]32` [DESACETYL SALANNIN], the “growth inhibition (GI)” value (HeLa [2]) was “inactive”, the “growth inhibition (GI)” value (PC-3 [3]) was “inactive” and the pKd [5] was 7.48.

With `CC(=O)O[C@H]1C[C@@H](OC(C)=O)[C@@]2(C)CO[C@@H]3[C@@H](O)[C@@]4(C)C5=CC[C@@H](c6ccoc6)[C@]5(C)CC[C@@H]4[C@]1(C)[C@@H]32` the pIC50 (PC-3 [1]) was 4.10, the “growth inhibition (GI)” value (HeLa [2]) was “Active” and the “growth inhibition (GI)” value (PC-3 [3]) was “Active”. For the same compound, the pIC50 (HeLa [4]) was 4.13 and the pKd [5] was 7.31.

For `CC(=O)O[C@@H]1[C@H](O)[C@H]2C(C)(C)C(=O)C=C[C@]2(C)[C@H]2CC[C@]3(C)C(=CC[C@H]3C3=COC(=O)C3O)[C@]12C` (relative stereo), the “growth inhibition (GI)” value (HeLa [2]) was “inactive” and the “growth inhibition (GI)” value (PC-3 [3]) was “inactive”.

With `CC(=O)O[C@@H]1[C@H](O)[C@H]2C(C)(C)C(=O)CC[C@]2(C)[C@H]2CC[C@]3(C)C(=CC[C@H]3[C@H]3COC(=O)C3)[C@]12C` the “growth inhibition (GI)” value (HeLa [2]) was “inactive” and the “growth inhibition (GI)” value (PC-3 [3]) was “inactive”.

With `CC(=O)O[C@@H]1[C@H](O)[C@H]2C(C)(C)C(=O)CC[C@]2(C)[C@H]2CC[C@]3(C)C(=CC[C@H]3[C@@H]3CC(=O)OC3=O)[C@]12C` (relative stereo) the “growth inhibition (GI)” value (HeLa [2]) was “inactive” and the “growth inhibition (GI)” value (PC-3 [3]) was “inactive”.

`COc1cc(/C=C/C(=O)OC[C@H]2O[C@@H](OC(C)(C)C(=O)O)[C@H](O)[C@@H](O)[C@@H]2O)cc(OC)c1O` was tested, and the “growth inhibition (GI)” value (HeLa [2]) was “inactive” and the “growth inhibition (GI)” value (PC-3 [3]) was “inactive”.

In the case of `CC(=O)O[C@@H]1[C@H](O)[C@H]2C(C)(C)C(=O)C=C[C@]2(C)[C@H]2CC[C@]3(C)C(=CC[C@H]3[C@@H]3CC(=O)OC3=O)[C@]12C` (relative stereo), the pIC50 (PC-3 [1]) was under 4.00, the “growth inhibition (GI)” value (HeLa [2]) was “Active” and the “growth inhibition (GI)” value (PC-3 [3]) was “Active”. The pIC50 (HeLa [4]) was 4.02.
